# Assay results from ChEMBL document CHEMBL1146073, “A pyridazine series of alpha2/alpha3 subtype selective GABA A agonists for the treatment of anxiety” (J Med Chem, 2006).
# pKi: −log10 of the molar value.
# Legend:
# [1] = molecular target: GABA-A receptor; alpha-3/beta-3/gamma-2 (Homo sapiens) (UniProt P18507+P28472+P34903); assay: Efficacy against recombinant human GABA-Aalpha3 plus beta-3-gamma-2 expressed in L(tk-) cells by whole cell patch clamp method relative to chlordiazepoxide; assay type: functional, cell-based
# Method in brief: (§1)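 Whole-cell patch clamp on αxβ3γ2 receptors stably expressed in L(tk-) cells, measuring the effect on current evoked by an EC20-equivalent of GABA. Reported relative to full agonist chlordiazepoxide (=1.0), or as direct percent modulation of the EC20 control, with inverse agonism given as percent. Mean of at least four independent experiments.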
# [2] = molecular target: T1, GABA-A receptor; alpha-3/beta-3/gamma-2 (Homo sapiens, UniProt P18507+P28472+P34903); assay: Displacement of [3H]Ro-151788 from recombinant human GABA-Aalpha3 receptor plus beta3gamma2; assay type: protein-complex assay
# T1 sequence (P18507 whole entry): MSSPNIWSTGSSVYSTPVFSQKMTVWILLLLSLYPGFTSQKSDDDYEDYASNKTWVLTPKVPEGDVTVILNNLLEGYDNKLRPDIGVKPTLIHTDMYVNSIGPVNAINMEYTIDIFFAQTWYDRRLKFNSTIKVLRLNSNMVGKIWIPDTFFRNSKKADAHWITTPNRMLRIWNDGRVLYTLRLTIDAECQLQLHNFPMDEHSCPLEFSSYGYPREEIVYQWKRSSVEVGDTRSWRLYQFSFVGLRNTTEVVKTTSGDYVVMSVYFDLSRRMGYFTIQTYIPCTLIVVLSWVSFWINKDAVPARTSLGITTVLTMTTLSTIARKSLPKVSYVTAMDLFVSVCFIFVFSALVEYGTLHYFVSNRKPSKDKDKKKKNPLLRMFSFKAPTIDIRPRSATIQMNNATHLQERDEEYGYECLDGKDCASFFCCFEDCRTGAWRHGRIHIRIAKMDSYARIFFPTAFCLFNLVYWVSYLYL
# T1 sequence (P28472 whole entry): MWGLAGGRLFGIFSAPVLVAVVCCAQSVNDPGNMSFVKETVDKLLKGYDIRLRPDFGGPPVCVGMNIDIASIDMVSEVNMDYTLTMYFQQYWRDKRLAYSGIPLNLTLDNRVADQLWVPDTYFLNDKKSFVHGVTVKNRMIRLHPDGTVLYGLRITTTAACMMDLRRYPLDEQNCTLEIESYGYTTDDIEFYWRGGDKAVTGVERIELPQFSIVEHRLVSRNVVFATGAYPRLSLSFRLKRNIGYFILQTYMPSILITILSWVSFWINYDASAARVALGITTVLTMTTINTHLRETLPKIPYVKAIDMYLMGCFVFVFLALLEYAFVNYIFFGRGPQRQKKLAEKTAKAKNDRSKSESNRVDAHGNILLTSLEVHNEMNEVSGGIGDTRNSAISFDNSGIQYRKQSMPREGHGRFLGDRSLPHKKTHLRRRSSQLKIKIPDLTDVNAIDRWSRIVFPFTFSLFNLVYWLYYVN
# T1 sequence (P34903 whole entry): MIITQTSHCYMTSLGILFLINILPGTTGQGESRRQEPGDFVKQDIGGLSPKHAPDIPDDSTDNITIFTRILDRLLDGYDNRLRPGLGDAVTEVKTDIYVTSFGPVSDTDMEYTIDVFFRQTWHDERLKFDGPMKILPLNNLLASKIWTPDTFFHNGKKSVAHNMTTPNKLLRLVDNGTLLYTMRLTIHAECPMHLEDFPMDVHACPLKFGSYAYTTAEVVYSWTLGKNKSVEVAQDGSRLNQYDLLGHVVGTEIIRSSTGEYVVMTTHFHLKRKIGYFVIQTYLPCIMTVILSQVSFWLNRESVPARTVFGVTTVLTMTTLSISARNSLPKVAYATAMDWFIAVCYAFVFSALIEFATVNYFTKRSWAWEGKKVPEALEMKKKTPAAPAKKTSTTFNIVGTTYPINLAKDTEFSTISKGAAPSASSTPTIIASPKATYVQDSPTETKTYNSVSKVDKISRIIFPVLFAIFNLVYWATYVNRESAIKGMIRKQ
# Method in brief: (§2)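 Benzodiazepine-site binding on stably transfected αxβ3γ2 receptors (x = 1, 2, 3 or 5). Inhibition curves run with [3H]Ro15-1788 at roughly twice its Kd. Ki derived by Cheng-Prusoff equation. Mean of three to six determinations.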
# [3] = molecular target: T2, GABA-A receptor; alpha-1/beta-3/gamma-2 (Homo sapiens, UniProt P14867+P18507+P28472); assay: Displacement of [3H]Ro-151788 from recombinant human GABA-Aalpha1 receptor plus beta3gamma2; assay type: protein-complex assay; method in brief: as §2
# T2 sequence (P14867 whole entry): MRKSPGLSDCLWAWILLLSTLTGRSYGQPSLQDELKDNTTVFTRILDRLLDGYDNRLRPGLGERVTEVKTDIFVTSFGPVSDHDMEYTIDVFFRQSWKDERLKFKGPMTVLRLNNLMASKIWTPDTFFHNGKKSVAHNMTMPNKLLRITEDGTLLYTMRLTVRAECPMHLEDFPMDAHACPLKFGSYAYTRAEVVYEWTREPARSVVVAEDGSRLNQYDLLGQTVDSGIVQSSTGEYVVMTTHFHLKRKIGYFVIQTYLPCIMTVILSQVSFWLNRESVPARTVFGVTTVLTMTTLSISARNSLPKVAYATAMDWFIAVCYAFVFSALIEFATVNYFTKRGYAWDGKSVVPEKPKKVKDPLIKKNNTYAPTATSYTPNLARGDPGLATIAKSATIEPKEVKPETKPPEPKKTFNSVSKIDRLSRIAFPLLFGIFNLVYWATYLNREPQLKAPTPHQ
# T2 sequence (P18507 whole entry): T1 sequence (P18507 whole entry)
# T2 sequence (P28472 whole entry): T1 sequence (P28472 whole entry)
# [4] = Stability in rat assessed as liver microsomal turnover; assay type: ADME, Microsome; conditions: liver microsomes, read-out: Stability
# Method in brief: (§3)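 Test compound at 1 µM, with diazepam as control, incubated 0.25 h with pooled liver microsomes at 0.5 mg/mL protein. Compound remaining quantified by LC/MS/MS. Turnover is the mean of three determinations.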
# [5] = molecular target: T3, GABA-A receptor; alpha-5/beta-3/gamma-2 (Homo sapiens, UniProt P18507+P28472+P31644); assay: Displacement of [3H]Ro-151788 from recombinant human GABA-Aalpha5 receptor plus beta3gamma2; assay type: protein-complex assay; method in brief: as §2
# T3 sequence (P18507 whole entry): T1 sequence (P18507 whole entry)
# T3 sequence (P28472 whole entry): T1 sequence (P28472 whole entry)
# T3 sequence (P31644 whole entry): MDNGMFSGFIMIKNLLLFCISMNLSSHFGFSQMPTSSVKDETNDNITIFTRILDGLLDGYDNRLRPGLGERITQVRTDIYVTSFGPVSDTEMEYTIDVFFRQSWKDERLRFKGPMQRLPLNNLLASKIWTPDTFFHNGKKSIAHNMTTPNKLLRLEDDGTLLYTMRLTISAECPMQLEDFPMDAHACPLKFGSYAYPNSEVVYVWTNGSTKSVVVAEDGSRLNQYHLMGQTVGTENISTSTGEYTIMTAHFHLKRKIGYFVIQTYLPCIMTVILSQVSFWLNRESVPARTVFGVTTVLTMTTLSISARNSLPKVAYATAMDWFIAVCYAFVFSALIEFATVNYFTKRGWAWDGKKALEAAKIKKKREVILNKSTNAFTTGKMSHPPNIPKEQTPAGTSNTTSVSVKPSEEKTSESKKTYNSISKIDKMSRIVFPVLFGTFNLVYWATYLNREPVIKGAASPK
# [6] = Stability in dog assessed as liver microsomal turnover; assay type: ADME, Canis lupus familiaris; conditions: liver microsomes, read-out: Stability; method in brief: as §3
# [7] = molecular target: T4, GABA-A receptor; alpha-1/beta-3/gamma-2 (Homo sapiens) (UniProt P14867+P18507+P28472); assay: Efficacy against recombinant human GABA-Aalpha1 plus beta-3-gamma-2 expressed in L(tk-) cells by whole cell patch clamp method; assay type: functional, cell-based; method in brief: as §1
# [8] = Stability in human assessed as liver microsomal turnover; assay type: ADME, Microsome; conditions: liver microsomes, read-out: Stability; method in brief: as §3
# [9] = Half life in rat; assay type: ADME, organism-based; conditions: in vivo
# Method in brief: (§4)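 Pharmacokinetics from six animals per species: three dosed iv and three dosed po.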
# [10] = Oral bioavailability in rat; assay type: ADME, organism-based; conditions: in vivo; method in brief: as §4
# [11] = molecular target: GABA-A receptor; anion channel (Rattus norvegicus) (UniProt O09028+P15431+P18506+P18508+P19969+P20236+P23574+P23576+P28471+P28473+P30191+P62813+P63079+P63138+Q91ZM7+Q9ES14); assay: Receptor occupancy in vivo by displacement of [3H]Ro 15-1788 binding from GABA-A receptor in rat, po; assay type: functional, organism-based
# Method in brief: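 Rat in vivo occupancy measured by [3H]Ro 15-1788 binding after oral dosing. Rats taken as a subgroup after the plus-maze trial, i.e. 30 min post-dose or later. ED50 derived from dose-dependent occupancy. Mean ± SEM, n = 5-10/group.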
# [12] = molecular target: T5, GABA-A receptor; alpha-5/beta-3/gamma-2 (Homo sapiens) (UniProt P18507+P28472+P31644); assay: Efficacy against recombinant human GABA-Aalpha5 plus beta-3-gamma-2 expressed in L(tk-) cells by whole cell patch clamp method; assay type: functional, cell-based; method in brief: as §1
# [13] = molecular target: GABA-A receptor; alpha-2/beta-3/gamma-2 (Homo sapiens) (UniProt P18507+P28472+P47869); assay: Efficacy against recombinant human GABA-Aalpha2 plus beta-3-gamma-2 expressed in L(tk-) cells by whole cell patch clamp method relative to chlordiazepoxide; assay type: functional, cell-based; method in brief: as §1
# [14] = Plasma clearance in rat; assay type: ADME, organism-based; method in brief: as §4
# [15] = molecular target: T4, GABA-A receptor; alpha-1/beta-3/gamma-2 (Homo sapiens); assay: Efficacy against recombinant human GABA-Aalpha1 plus beta-3-gamma-2 expressed in L(tk-) cells by whole cell patch clamp method relative to chlordiazepoxide; assay type: functional, cell-based; method in brief: as §1
# [16] = molecular target: T5, GABA-A receptor; alpha-5/beta-3/gamma-2 (Homo sapiens); assay: Efficacy against recombinant human GABA-Aalpha5 plus beta-3-gamma-2 expressed in L(tk-) cells by whole cell patch clamp method relative to chlordiazepoxide; assay type: functional, cell-based; method in brief: as §1
Structure (SMILES),Efficacy [1],pKi [2],pKi [3],metabolised [4] [%],pKi [5],metabolised [6] [%],Efficacy [7] [%],metabolised [8] [%],half-life [9] [h],bioavailability [10] [%],Occ50 [11] [mg/kg],Efficacy [12] [%],Efficacy [13],clearance [14] [mL/min/kg],Efficacy [15],Activity [11] [mg/kg],Efficacy [16]
Fc1cnccc1-c1cc(-c2ccc(F)c(-c3ncccc3F)c2)cnn1,0.58,8.25,9.05,17,8.11,8,-8,8,0.8,5,7.2,-3,0.24,91,,,
Fc1ccc(-c2cnnc(-c3c(F)cncc3F)c2)cc1-c1ncccc1F,0.39,8.49,9.10,9,8.52,9,-7,9,,,< 0.2,,,,,,
Fc1ccc(-c2cc(-c3ccc(F)c(-c4ncc(F)cc4F)c3)cnn2)c(F)c1,0.42,8.51,,13,8.85,18,,< 5,,,4.6,,,,0.07,,
Fc1ccc(-c2cc(-c3ccc(F)c(-c4ncc(F)cc4F)c3)cnn2)cc1,0.21,8.25,,7,8.42,20,,,,,,,,,0.02,,
Fc1cnc(-c2cc(-c3cnnc(-c4ccncc4F)c3)ccc2F)c(F)c1,0.41,8.09,8.46,23,8.25,,-7,< 5,,,15.3,,,,,,

# Compounds with a higher pKi [2], results first:
Efficacy [1],pKi [2],pKi [3],metabolised [4] [%],pKi [5],metabolised [6] [%],Efficacy [7] [%],metabolised [8] [%],half-life [9] [h],bioavailability [10] [%],Occ50 [11] [mg/kg],Efficacy [12] [%],Efficacy [13],clearance [14] [mL/min/kg],Efficacy [15],Activity [11] [mg/kg],Efficacy [16],Structure (SMILES)
0.24,9.40,10.00,19,9.52,24,-5,13,,,,,,,,,,Fc1ccc(-c2cnnc(-c3c(F)cccc3F)c2)cc1-c1ncccc1F
0.4,8.85,9.30,3,8.62,2,-30,5,,,,,,,,0.5,,Fc1ccc(-c2cnnc(-c3ncccc3F)c2)cc1-c1ncccc1F
0.17,8.77,9.40,< 5,8.49,,-26,< 5,,,,,,,,< 0.2,0.14,Fc1cnc(-c2cc(-c3cnnc(-c4ncccc4F)c3)ccc2F)c(F)c1
0.4,8.77,,22,9.15,31,-20,8,2.2,11,3,-20,0.2,30,,,,Fc1cnc(-c2cc(-c3cnnc(-c4ccccc4F)c3)ccc2F)c(F)c1
0.31,9.05,,11,9.30,34,,,,,,,,,0.11,,,Fc1ccccc1-c1cc(-c2ccc(F)c(-c3ncccc3F)c2)cnn1
